Compound activity as filed in PubChem.
eIF4H FP inh – inhibitors of RNA binding by human eIF4H | inhibition, % at 35 µM | eIF4H fluorescence polarization binding assay | 290,000 compounds, 0.94% hits | AID 2012;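 further: calls also rest on retests at 20 µM and on dose response follow-up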
EBNA-1 inhibitor – blocks EBNA-1 binding to DNA; EBNA-1 DNA binding, fluorescence polarization; inhibition, % at 14.8 µM; 300,000 compounds, 0.34% hits; in the data active means inhibition above about 28%
PABP FP inh – PABP-poly(A) binding inhibition | P11940 | PABP-poly(A) RNA binding, fluorescence polarization | inhibition, % at 35 µM | 290,000 compounds, 1% hits | AID 2014;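 further: calls also rest on retests at 20 µM and on dose response follow-up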
HCV NS3 hel inh – HCV NS3 helicase inhibition | NS3 helicase DNA unwinding, Cy5 molecular beacon fluorescence | inhibition, % at 10.9 µM | 290,000 compounds, 0.56% hits | AID 1800;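 active means inhibition above the mean of all tested compounds plus 3 SD, set per campaign, cut at about 35% in these data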
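assay system = NS3 helicase fragment of HCV | buffer or medium = MOPS pH 6.5, MgCl2, DTT, Tween20, BSA | timing = 60 min unwinding reaction at 25 °C after ATP addition | signal = Cy5 beacon fluorescence read at start and 1 h | read-out basis = % inhibition of unwinding | control set = low DMSO, high thioflavine S at 110 µM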
MLLE-PAM2 inh – blocks PAM2 peptide binding to the PABP1 MLLE domain; AID 588489; inhibition, % at 20 µM; GST-MLLE / FITC-PAM2 fluorescence polarization; 360,000 compounds, 0.36% hits; in the data active means inhibition above about 35%, passing the limit was not always enough
ZTA DNA inh – ZTA (EBV) inhibition in EBNA-1 counter-screen. P03206. 320,000 compounds, 0.15% hits. inhibition, % at 11 µM. ZTA-DNA binding, fluorescence polarization; in the data active means inhibition above about 33%
Target sequence (P03206 whole entry, looked up): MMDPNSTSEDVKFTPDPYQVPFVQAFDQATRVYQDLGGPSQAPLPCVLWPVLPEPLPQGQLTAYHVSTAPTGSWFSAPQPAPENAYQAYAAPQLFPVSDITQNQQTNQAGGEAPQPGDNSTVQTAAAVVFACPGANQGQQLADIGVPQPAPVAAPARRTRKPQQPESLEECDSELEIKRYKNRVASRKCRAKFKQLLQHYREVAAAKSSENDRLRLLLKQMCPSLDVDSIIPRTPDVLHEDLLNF
NS3 helicase cf – HCV NS3 helicase inhibition, confirmation assay. shares compounds with HCV NS3 hel inh. NS3 helicase DNA unwinding, Cy5 molecular beacon fluorescence. inhibition, % at 10.9 µM. 1,600 compounds, 31% hits;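 active means inhibition above the mean of all tested compounds plus 3 SD, cutoff set per campaign, cut at about 36% in these data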
FID counter trip – counter-screen for HCV NS3 helicase inhibitors: DNA intercalator displacement. shares compounds with HCV NS3 hel inh. AID 1945. 1,600 compounds, 4% hits. inhibition, % at 7.9 µM. DNA fluorescent intercalator displacement, fluorescence; in the data active means inhibition above about 37%;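 further: higher means more displacement of ethidium bromide from the DNA hairpin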
DNA FID DR – displaces fluorescent intercalator from DNA, HCV helicase counter-screen; shares compounds with HCV NS3 hel inh; fluorescent intercalator displacement from DNA, fluorescence; IC50, µM; 120 tested, under 10 active; AID 2172
A number is an active result. An excerpt weighted towards active compounds, which were near 2.1% of everything screened. Unless noted, how the calls were made is not given here.

Results for COc1ccc(OC)c(NC(=O)Nc2nnc(N3CCCCC3C)s2)c1 (configuration not stated) ?
eIF4H FP inh: inactive; EBNA-1 inhibitor: inactive; PABP FP inh: inactive; HCV NS3 hel inh: 39; MLLE-PAM2 inh: inactive; ZTA DNA inh: inactive; NS3 helicase cf: inactive; FID counter trip: inactive

Results for Cc1ccc(CNC(=O)C2(c3cccs3)CCOCC2)cc1 ?
eIF4H FP inh: inactive; EBNA-1 inhibitor: inactive; PABP FP inh: inactive; HCV NS3 hel inh: inactive; MLLE-PAM2 inh: inactive; ZTA DNA inh: inactive

Results for c1coc(-c2nc(-c3ccco3)c(-c3ccco3)nc2-c2ccco2)c1 ?
eIF4H FP inh: 84.8; EBNA-1 inhibitor: 38.1; PABP FP inh: 93.6; HCV NS3 hel inh: 116.2; MLLE-PAM2 inh: inactive; ZTA DNA inh: 76.0; NS3 helicase cf: 93.2; FID counter trip: 37.8

Results for Cc1cccc(N2C(=O)C(O)=C(C(=O)c3cccs3)C2c2cccc(Oc3ccccc3)c2)n1 (configuration not stated) ?
eIF4H FP inh: inactive; EBNA-1 inhibitor: inactive; PABP FP inh: inactive; HCV NS3 hel inh: 80; MLLE-PAM2 inh: inactive; ZTA DNA inh: inactive; NS3 helicase cf: 114; FID counter trip: inactive; DNA FID DR: inactive

How did NC(=S)N/N=C/c1c(O)ccc2ccccc12 do in these assays?
eIF4H FP inh: inactive; EBNA-1 inhibitor: inactive; PABP FP inh: inactive; HCV NS3 hel inh: 57; MLLE-PAM2 inh: 47; ZTA DNA inh: inactive; NS3 helicase cf: inactive; FID counter trip: inactive

What do the screens show for `CC(=O)C1=C(O)C(=O)N(c2ccc(S(N)(=O)=O)cc2)C1c1ccc([N+](=O)[O-])cc1` (configuration not stated)?
eIF4H FP inh: inactive; EBNA-1 inhibitor: inactive; PABP FP inh: inactive; HCV NS3 hel inh: inactive; MLLE-PAM2 inh: inactive; ZTA DNA inh: inactive

How did O=C(CSc1nnc(-c2cccnc2)o1)Nc1ccccc1Br do in these assays?
eIF4H FP inh: inactive; EBNA-1 inhibitor: inactive; PABP FP inh: inactive; HCV NS3 hel inh: inactive; MLLE-PAM2 inh: inactive; ZTA DNA inh: inactive

What do the screens show for `O=C(NCCCn1ccnc1)/C(=C\c1cccnc1)NC(=O)c1ccccc1Br`?
eIF4H FP inh: inactive; EBNA-1 inhibitor: inactive; PABP FP inh: inactive; HCV NS3 hel inh: inactive; MLLE-PAM2 inh: inactive; ZTA DNA inh: inactive

How did O=C(O)Cc1ccc(N=Nc2c(O)c(C(=O)O)cc3ccccc23)cc1 do in these assays?
eIF4H FP inh: 77; EBNA-1 inhibitor: inactive; PABP FP inh: 45; HCV NS3 hel inh: 42; MLLE-PAM2 inh: inactive; ZTA DNA inh: inactive; NS3 helicase cf: 64; FID counter trip: inactive

What do the screens show for `COc1ccc(C)cc1NCc1cc(=O)oc2cc(-c3ccccc3)c(O)cc12`?
eIF4H FP inh: inactive; EBNA-1 inhibitor: inactive; PABP FP inh: inactive; HCV NS3 hel inh: 49.3; MLLE-PAM2 inh: inactive; ZTA DNA inh: inactive; NS3 helicase cf: inactive; FID counter trip: inactive

Results for COc1cccc(/C=C2/C(=O)NN(c3ccc(F)cc3)C2=O)c1 ?
eIF4H FP inh: inactive; PABP FP inh: inactive; HCV NS3 hel inh: 48; MLLE-PAM2 inh: inactive; NS3 helicase cf: inactive; FID counter trip: inactive

How did Cc1ccc(-c2nc3c(c(=O)c4ccccc4n3C)c(=O)n2Cc2ccco2)cc1 do in these assays?
eIF4H FP inh: inactive; EBNA-1 inhibitor: inactive; PABP FP inh: inactive; HCV NS3 hel inh: 38; MLLE-PAM2 inh: inactive; ZTA DNA inh: inactive; NS3 helicase cf: inactive; FID counter trip: inactive

How did COc1ccccc1C(=O)NC(CCSC)C(=O)NC1CC1 (configuration not stated) do in these assays?
MLLE-PAM2 inh: inactive

Results for C=CCSc1nnc(CCCCCN2C(=O)c3cccc4cccc(c34)C2=O)o1 ?
eIF4H FP inh: inactive; EBNA-1 inhibitor: inactive; PABP FP inh: inactive; HCV NS3 hel inh: inactive; MLLE-PAM2 inh: inactive; ZTA DNA inh: inactive

How did Cc1c(CC(=O)NCC(=O)O)c(=O)oc2cc3occ(-c4ccccc4)c3cc12 do in these assays?
eIF4H FP inh: inactive; EBNA-1 inhibitor: inactive; PABP FP inh: inactive; HCV NS3 hel inh: 38; MLLE-PAM2 inh: inactive; ZTA DNA inh: inactive; NS3 helicase cf: 51; FID counter trip: inactive
